Results taken from ChEMBL document CHEMBL1154008, “Synthesis and in vitro activity of new tetrahydronaphtho[1,2-b]azepine derivatives against Trypanosoma cruzi and Leishmania chagasi parasites” (Bioorg Med Chem Lett, 2009).

Experiments:
Trypanosoma cruzi [1] = assay: Antiparasitic activity against Trypanosoma cruzi 320I04 epimastigotes […] after 72 hrs; assay type: functional, organism-based
In short: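 Free parasite forms (T. cruzi 320I04 epimastigotes; L. chagasi MHOM/BR/74/PP75 promastigotes) exposed to compounds for 72 h at 27 °C. IC50/IC90 taken as the concentrations giving 50% or 90% growth inhibition. Values are representative of one experiment out of three.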

[2] = Cytotoxicity against african green monkey Vero cells after 72 hrs by MTT assay; assay type: cell-based; settings: chlorocebus sabaeus
In short: (§1)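 Vero or transformed THP-1 cells exposed to a 3-fold compound dilution series, in triplicate, for 72 h at 37 °C. Toxicity read by MTT reduction. CC50/CC90 taken as the concentrations killing 50% or 90% of cells. Values are representative of one experiment out of three.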

Trypanosoma cruzi [3] = assay: Antiparasitic activity against Trypanosoma cruzi 320I04 intracellular amastigotes infected in african green monkey Vero cells after 72 hrs; assay type: functional, organism-based; settings: 320I04, Vero
[4] = Selectivity index, ratio of CC50 for human THP1 cells to IC50 for Leishmania chagasi MHOM/BR/74/PP75 promastigotes; assay type: functional, THP-1
In short: (§2)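 SI calculated as Vero CC50 divided by T. cruzi IC50, or THP-1 CC50 divided by L. chagasi IC50. Both values come from 72 h exposures: parasites at 27 °C, mammalian cells at 37 °C with MTT read-out.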

[5] = Selectivity index, ratio of CC50 for african green monkey Vero cells to IC50 for Trypanosoma cruzi 320I04 intracellular amastigotes; assay type: functional
[6] = Selectivity index, ratio of CC50 for african green monkey Vero cells to IC50 for Trypanosoma cruzi 320I04 epimastigotes; assay type: functional; in short: as §2
Leishmania chagasi = assay: Antiparasitic activity against Leishmania chagasi MHOM/BR/74/PP75 promastigotes infected in human THP1 cells after 72 hrs; settings: MHOM/BR/74/PP75, THP-1, 72 h
[7] = Cytotoxicity against human THP1 cells after 72 hrs by MTT assay; assay type: cell-based; settings: THP-1 cells; in short: as §1

Row | Structure (SMILES) | IC50 (Trypanosoma cruzi [1]) | IC90 (Trypanosoma cruzi [1]) | CC50 at 72 h [2] | CC90 at 72 h [2] | IC90 (Trypanosoma cruzi [3]) | Ratio CC50/IC50 [4] | Ratio CC50/IC50 [5] | Ratio CC50/IC50 [6] | IC50 (Leishmania chagasi) | IC90 (Leishmania chagasi) | CC50 at 72 h [7] | CC90 at 72 h [7] | IC50 (Trypanosoma cruzi [3])
1 | CC1CS(=O)(=O)CCN1/N=C/c1ccc([N+](=O)[O-])o1 (stereo unspecified) [NIFURTIMOX] | 4.8 µM | 17 µM | 114 µM | > 300 µM | 11 µM | – | – | – | – | – | – | – | –
2 | COc1cccc([C@@H]2C[C@H](O)Cc3ccc4ccccc4c3N2)c1 | 14 µM | 48.5 µM | 97.6 µM | > 200 µM | > 30 µM | 10.9 | 4 | 7 | 17.9 µM | 58.7 µM | 195 µM | > 300 µM | 24.3 µM
3 | Cc1cccc([C@@H]2C[C@@H]3Cc4ccc5ccccc5c4N2O3)c1 | 17 µM | 44.1 µM | > 300 µM | > 300 µM | > 100 µM | >8.5 | >3 | >17.6 | 35.2 µM | 41.2 µM | > 300 µM | > 300 µM | > 100 µM
4 | Fc1ccc([C@@H]2C[C@@H]3Cc4ccc5ccccc5c4N2O3)cc1 | 90.5 µM | > 300 µM | > 300 µM | > 300 µM | > 100 µM | >4.3 | >3 | >3.3 | 70.4 µM | 113 µM | > 300 µM | > 300 µM | > 100 µM
5 | Brc1ccc([C@@H]2C[C@@H]3Cc4ccc5ccccc5c4N2O3)cc1 | 11.4 µM | 176 µM | > 250 µM | > 250 µM | > 100 µM | >3.4 | – | 21.9 | 73.4 µM | > 250 µM | > 250 µM | > 250 µM | > 100 µM
6 | O[C@@H]1Cc2ccc3ccccc3c2N[C@H](c2ccccc2)C1 | 5.7 µM | 35.1 µM | 108 µM | > 268 µM | > 30 µM | 2.2 | 5.6 | 18.9 | 46 µM | 67.1 µM | 102 µM | > 300 µM | 19.3 µM
7 | O[C@@H]1Cc2ccc3ccccc3c2N[C@H](c2cccc(Cl)c2)C1 | 1.4 µM | 54.9 µM | 30.7 µM | > 200 µM | > 30 µM | 7.2 | 1.3 | 21.9 | 6 µM | 67.3 µM | 43.2 µM | 177 µM | 23.4 µM
8 | O[C@@H]1Cc2ccc3ccccc3c2N[C@H](c2ccc(Br)cc2)C1 | 10.2 µM | 15.9 µM | 66.1 µM | > 200 µM | 29.7 µM | 4.3 | 6.7 | 6.5 | 18.5 µM | 37.1 µM | 79 µM | > 200 µM | 9.9 µM
9 | O[C@@H]1Cc2ccc3ccccc3c2N[C@H](c2ccc(Cl)cc2Cl)C1 | 1 µM | 19.4 µM | 45.4 µM | > 200 µM | > 30 µM | 7.2 | <1.5 | 45.4 | 11 µM | 28.2 µM | 79.4 µM | 92.7 µM | > 30 µM
10 | O[C@@H]1Cc2ccc3ccccc3c2N[C@H](c2ccc(F)cc2)C1 | 1.1 µM | 11.6 µM | 100 µM | > 250 µM | > 30 µM | 3.9 | 6.8 | 91.4 | 21 µM | 120 µM | 81.9 µM | > 250 µM | 14.8 µM
11 | Clc1cccc([C@@H]2C[C@@H]3Cc4ccc5ccccc5c4N2O3)c1 | 12.6 µM | 80.1 µM | > 300 µM | > 300 µM | > 100 µM | >9.2 | >22.9 | >23.8 | 32.7 µM | > 300 µM | > 300 µM | > 300 µM | 13.1 µM
12 | C[C@@H]1[C@H](O)[C@@H](C)/C=C/C=C/C=C/C=C/C=C/C=C/C=C/[C@H](O[C@@H]2O[C@H](C)[C@@H](O)[C@H](N)[C@@H]2O)C[C@@H]2O[C@](O)(C[C@@H](O)C[C@@H](O)[C@H](O)CC[C@@H](O)C[C@@H](O)CC(=O)O[C@H]1C)C[C@H](O)[C@H]2C(=O)O [AMPHOTERICIN B] | – | – | – | – | – | 17 | – | – | 0.01 µM | 0.03 µM | 0.17 µM | 0.18 µM | –
13 | O[C@@H]1Cc2ccc3ccccc3c2N[C@H](c2ccc(Cl)cc2)C1 | 3.2 µM | 24.8 µM | 95 µM | > 250 µM | > 100 µM | 1.4 | <1 | 29.7 | 25.9 µM | 52.9 µM | 36.2 µM | 122 µM | > 100 µM
14 | Brc1cccc([C@@H]2C[C@@H]3Cc4ccc5ccccc5c4N2O3)c1 | 17.5 µM | 82.3 µM | > 250 µM | > 250 µM | 76.3 µM | >24 | >13.6 | >14.3 | 10.4 µM | 31.3 µM | > 250 µM | > 250 µM | 18.4 µM
15 | Clc1ccc([C@@H]2C[C@@H]3Cc4ccc5ccccc5c4N2O3)cc1 | 38.8 µM | 105 µM | 287 µM | > 300 µM | 83.4 µM | >8.5 | >17.7 | 7.4 | 35.4 µM | 43.1 µM | > 300 µM | > 300 µM | 16.2 µM
16 | O[C@@H]1Cc2ccc3ccccc3c2N[C@H](c2cccc(Br)c2)C1 | 10.7 µM | 19.4 µM | 49.5 µM | > 250 µM | > 100 µM | 2.3 | 0.5 | 4.6 | 18.3 µM | 55.7 µM | 41.7 µM | > 250 µM | > 100 µM
